From PubChem
OXTR ag: activates the human oxytocin receptor; P30559; CHO-OTR cells, Fluo-8 calcium fluorescence; normalized: DMSO 0%, oxytocin 100%; activation, % at 3 µM; actives 0.32% (n = 320,000);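 active means activation above the mean of all tested compounds plus 3 SD, cutoff set per screening run, cut at about 20% in these data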;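 further: peak over basal fluorescence ratio from a 100 s FLIPR kinetic read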
OXTR potentiator: potentiates the human oxytocin receptor response | CHO-OTR cells, Fluo-8 calcium fluorescence, potentiator mode; 0% = oxytocin EC15, 100% = EC100 | actives 0.061% (n = 320,000) | activation, % at 3 µM | P30559;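 active means activation above that plate's cutoff, the mean activation of tested compounds plus 3 SD, cut at about 6.6% in these data, passing the limit was not always enough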
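assay system = CHO-OTR cells, human receptor | schedule = compound 6 min at room temperature before oxytocin, 100 s read | detection = Fluo-8 intracellular calcium fluorescence, ex 470-495, em 515-575 nm | evaluation = normalized max/min fluorescence ratio, % activation | control set = EC15 oxytocin alone as 0%, 75 nM oxytocin (EC100) as 100%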
TAAR1 antag: human TAAR1 antagonism | inhibition, % at 3 µM | AID 624466 | actives 1.5% (n = 360,000) | Q96RJ0 | CHO RD-HGA16 TAAR1, Fluo-8 calcium fluorescence, antagonist;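 active means inhibition above a per-plate cutoff, the mean inhibition of test compounds on that plate plus 3 SD, cut at about 49% in these data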
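Assay system: CHO-derived RD-HGA16 cells stably expressing human TAAR1 plus Gα16. Timing: 140 s kinetic read after compound, 140 s after agonist. Technique: kinetic Fluo-8 calcium fluorescence measurement. Measure: % inhibition of agonist calcium response.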
V1R ag counter: counter-screen for oxytocin receptor agonists: human V1a receptor agonists. activation, % at 3 µM. actives 0.25% (n = 320,000). CHO-V1R cells, Fluo-8 calcium fluorescence, agonist mode; 0% DMSO, 100% 3 nM vasopressin. AID 2797;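 active means activation above the mean activation of all tested compounds plus 3 SD, per screening run, cut at about 20% in these data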;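 further: signal is peak over basal fluorescence ratio across a 100 second FLIPR read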
Target sequence (P37288 whole entry, looked up): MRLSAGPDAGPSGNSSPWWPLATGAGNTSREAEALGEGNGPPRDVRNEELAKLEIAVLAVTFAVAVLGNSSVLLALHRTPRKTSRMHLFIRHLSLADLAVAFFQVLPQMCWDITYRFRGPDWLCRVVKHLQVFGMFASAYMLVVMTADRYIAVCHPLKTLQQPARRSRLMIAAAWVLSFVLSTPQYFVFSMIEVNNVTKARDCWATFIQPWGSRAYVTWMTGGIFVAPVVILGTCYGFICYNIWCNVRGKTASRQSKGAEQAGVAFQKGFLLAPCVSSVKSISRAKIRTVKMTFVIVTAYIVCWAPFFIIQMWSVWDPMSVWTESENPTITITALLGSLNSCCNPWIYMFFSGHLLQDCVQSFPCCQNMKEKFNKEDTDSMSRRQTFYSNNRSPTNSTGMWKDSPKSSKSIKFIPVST
TAAR1 ag: agonists of human TAAR1; Q96RJ0; CHO RD-HGA16 TAAR1, Fluo-8 calcium fluorescence; vehicle wells 0%, saturating PEA agonist 100%; activation, % at 3 µM; actives 0.99% (n = 360,000); AID 624467;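 active means activation above the mean activation of all test compounds in the run plus 3 SD, cut at about 38% in these data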
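System: CHO-derived RD-HGA16 cells with stable Gα16 and human TAAR1. Times: 17-24 h plating, Fluo-8 75 min 37 °C, 30 min RT. Measured by: calcium-sensitive Fluo-8 signal, excitation 470-495, emission 515-575 nm. Read-out basis: % activation relative to PEA EC100 response. Control set: DMSO and PEA EC100. Repeats: no replicates (n 1).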
nonsel antag count: nonselective antagonist in TAAR1 antagonist counter-screen; shares compounds with TAAR1 antag; counterscreen cell line, calcium fluorescence, antagonist mode; inhibition, % at 3 µM; actives 77% (n = 2,400); AID 651780; in the data active means inhibition above about 22%;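 further: CHO-Ga16 host cells stimulated with ATP at an EC80 level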
TAAR1 antag conf: human TAAR1 antagonism, confirmed | TAAR1-expressing cells, fluorescence antagonist read-out | inhibition, % at 3 µM | AID 651785 | shares compounds with TAAR1 antag | actives 40% (n = 2,400); in the data active means inhibition above about 49%;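 further: CHO-Ga16 host cells challenged with agonist PEA near its EC80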
Ga16 ag counter: counter-screen for TAAR1 antagonists: nonselective Ga16 agonists; activation, % at 3 µM; Ga16-expressing cells, calcium fluorescence, agonist counterscreen; actives 18% (n = 2,400); AID 651953; shares compounds with TAAR1 antag; in the data active means activation above about 12%
TAAR1 ag count: TAAR1 agonism, antagonist counter-screen. shares compounds with TAAR1 antag. hTAAR1 cell line, fluorescence activation, agonist mode. activation, % at 3 µM. actives 2% (n = 2,400). AID 651955; in the data active means activation above about 37%;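 further: CHO cells stably expressing TAAR1 with calcium dye readout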
Of the large screens only hits and unclear results are named; the others gave an inactive call (follow-up assays come after a bar, where shown). Shown are actives, neighbours in structure and some others; about 2.3% of the full set was active somewhere.

COc1cccc(NC(=O)Nc2cccs2)c1	none
COC(=O)C1=C(C)N(Cc2ccccc2C(F)(F)F)C(=NCc2ccccc2)NC1c1ccc(F)cc1 (stereo unspecified)	none (no result: OXTR ag, OXTR potentiator, V1R ag counter)
COc1ccc(NC(=O)C2Cc3c(-c4ccc5c(c4)OCO5)ccnc3O2)cc1 (stereo unspecified)	none (no result: OXTR ag, OXTR potentiator, V1R ag counter)
CC(=O)c1cccc(NC(=O)CN2C(=O)NC(C)(C)C2=O)c1	none
Cc1ccc2nc(NC(=O)CSCc3ccccc3)sc2c1	TAAR1 antag 49.7 | nonsel antag count inactive | TAAR1 antag conf inactive | Ga16 ag counter inactive | TAAR1 ag count inactive
COc1ccc(C2CC(=O)C(c3ccccc3C)=CN2Cc2ccccc2)cc1 (stereo unspecified)	TAAR1 antag 56.1 (no result: OXTR ag, OXTR potentiator, V1R ag counter) | nonsel antag count inactive | TAAR1 antag conf inactive | Ga16 ag counter inactive | TAAR1 ag count inactive
C=CCC[C@@H](Cc1ccc(F)cc1)C(=O)OC[C@H]1CCCN1C(=O)[C@@H](CC=C)CC(=O)N[C@H](CO)Cc1ccccc1	TAAR1 antag 67 | nonsel antag count 29 | TAAR1 antag conf 53 | Ga16 ag counter inactive | TAAR1 ag count inactive
O=C(COC(=O)Cc1c(Cl)cccc1Cl)Nc1ccccc1-c1ccccc1	TAAR1 antag 62 | nonsel antag count 22 | TAAR1 antag conf 52 | Ga16 ag counter inactive | TAAR1 ag count inactive
CCOC(=O)c1ccc2c(c1)nc(SCC(=O)N1CCOCC1)n2CC	none
O=C(NC1CCCc2c1cnn2-c1ccccc1F)c1ccccc1N1CCOCC1 (stereo unspecified)	none
CC(=O)NC(C)(c1ccccc1)c1nc(-c2ccc(F)c(Cl)c2)cs1 (stereo unspecified)	none (no result: OXTR ag, OXTR potentiator, V1R ag counter)
COc1ccccc1NC(=O)Nc1nc(CC(=O)N2CCN(c3ccccc3OC)CC2)cs1	TAAR1 antag 69 | nonsel antag count 35 | TAAR1 antag conf 54 | Ga16 ag counter inactive | TAAR1 ag count inactive
O=C(Nc1ccc(O)cc1)c1ccc2c(c1)C(=O)N(Cc1ccccc1)C2=O	TAAR1 antag 63 | nonsel antag count 22 | TAAR1 antag conf inactive | Ga16 ag counter 14 | TAAR1 ag count inactive
COC(CNC(=O)c1ccc(N2CCc3ccccc32)c([N+](=O)[O-])c1)OC	none
CCOC(=O)c1sc(NC(=O)C(CC)OC(=O)C(CC(C)C)NC(=O)c2ccccc2)nc1C (stereo unspecified)	TAAR1 antag 65 | nonsel antag count 39 | TAAR1 antag conf 57 | Ga16 ag counter inactive | TAAR1 ag count inactive
CC(C)(C)N1C(=O)c2ccc(C(=O)O)cc2C1=O	none
Cc1ccccc1N(CC(=O)Nc1ccccc1C(=O)NCc1ccco1)S(=O)(=O)c1ccccc1	TAAR1 antag 68.8 | nonsel antag count 30.6 | TAAR1 antag conf inactive | Ga16 ag counter inactive | TAAR1 ag count inactive
COc1ccc(NC2SC(=O)N(C)C2=O)cc1 (stereo unspecified)	none
CC(=O)Nc1cc(-c2ccccc2F)cn2c(-c3ccccc3)cnc12	TAAR1 antag 68.2 (no result: OXTR ag, OXTR potentiator, V1R ag counter) | nonsel antag count 28.5 | TAAR1 antag conf inactive | Ga16 ag counter inactive | TAAR1 ag count inactive
O=C(/C=C1\C(=O)Nc2ccccc21)/C=C1\C(=O)Nc2ccccc21	TAAR1 antag 60 (no result: OXTR ag, OXTR potentiator, V1R ag counter) | nonsel antag count 35 | TAAR1 antag conf inactive | Ga16 ag counter inactive | TAAR1 ag count inactive
Fc1ccc(N2CCN(C(c3cccs3)c3nnnn3CCc3ccccc3)CC2)cc1 (stereo unspecified)	none
Cc1cc(N2CCN(CC(C)(C)O)C[C@@H]2C)ccc1N1CCN(Cc2ccccc2)[C@H](C)C1	none (no result: OXTR ag, OXTR potentiator, V1R ag counter)
Cc1cccc(OCC(=O)NNC(=O)C2CCN(c3ncnc4sc(C)c(C)c34)CC2)c1	TAAR1 antag 75 | nonsel antag count 36 | TAAR1 antag conf 52 | Ga16 ag counter inactive | TAAR1 ag count inactive
